STAT3 act: IL-6 driven STAT3 reporter potentiators, primary screen, U3A cells, luciferase, luminescence, MLSCN library; IL-6 STAT3-luciferase reporter; 100% = signal with IL-6 EC80 alone; activation (% of control), % at 5.6 µM; 0.91% of 190,000 active;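 active means activation above the screen-wide mean of compound activation plus 3 SD, cut at about 130% in these data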;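 further: 0% = background luminescence of wells with medium and substrate only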
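Material: STAT1-lacking human U3A cells, STAT3 luciferase reporter | Benchmarks: IL-6-only wells as 100% reference | Probe or stimulus: IL-6 (33 ng/mL) | Timing: Compound 1 h, then IL-6 6 h at 37 °C | Detection: Luminescence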
STAT1 activator: STAT1 signaling activators, primary screen, cell-based, HTS, luciferase reporter; NIH 3T3 STAT1-luciferase reporter, IFN-gamma, luminescence; 100% = IFN-gamma alone, no compound; activation (% of control), % at 5.5 µM; 2.6% of 200,000 active; AID 932, 2007;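 active means activation above the screen-wide mean activation plus 3 SD, cut at about 130% in these data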;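 further: raw ratio to IFN-gamma control signal so 100% means no change and 0% no light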
STAT3 inh: IL-6 driven STAT3 reporter inhibitors, primary screen, U3A cells, luciferase, luminescence, MLSCN library | IL-6 STAT3-luciferase reporter; host cell line lacks STAT1 | inhibition, % at 5.5 µM | 0.89% of 190,000 active;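 active means inhibition above the mean inhibition across all screened compounds plus 3 SD, cut at about 44% in these data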;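 further: 0% = DMSO only wells and 100% = 100 µM nifuroxazide control wells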
APP 5'UTR act: activators of APP 5'UTR luciferase reporter, primary screen, SH-SY5Y cells; activation, % at 2 µM; SH-SY5Y APP 5'UTR luciferase reporter, luminescence; zero percent = DMSO vehicle wells; 1% of 190,000 active;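 active means activation above a set limit, based on mean plus 3 SD of controls, cut at about 140% in these data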
STAT1 inh: STAT1 signaling inhibitors, primary screen, cell-based, HTS, luciferase reporter; 0.35% of 200,000 active; AID 920, 2007; inhibition, % at 5.5 µM; NIH 3T3 STAT1-luciferase reporter, IFN-gamma, luminescence;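 active means inhibition above a set limit, the mean inhibition across all tested compounds plus 3 SD, cut at about 34% in these data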;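 further: 0% = IFN-gamma with DMSO and 100% = IFN-gamma with 300 µM nifuroxazide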
NF-kB neuron act: activators of NF-kB expression in neurons, primary screen, cell-based, HTS; fold change at 12.5 µM; 1.6% of 190,000 active; human neuronal cells, NF-kB reporter expression; active compounds read high; in the data active means fold change above about 3.3
Numbers without * were called inactive; · = no result given. A selection: hits, their analogues and other compounds. The true share with any hit is near 4.9%.

SMILES	STAT3 act	STAT1 activator	STAT3 inh	APP 5'UTR act	STAT1 inh	NF-kB neuron act
O=C(/C=C/c1ccccc1Cl)NCc1cccs1	108.1	131.3*	-12.5	31.1	-35.2	1.97
O=C(Nc1ccccc1NS(=O)(=O)c1ccc(F)cc1)C1CCC1	97.3	93.2	5.7	0.5	6.6	1.3
Cc1ccc(-c2noc(-c3ccccc3F)n2)cc1	98.3	132.1*	10.9	173.8*	-34.5	5.98*
O=C1/C(=C/Nc2ccc3c(c2)OCO3)CCc2ccccc21	20.8	46.4	93.2*	152.9*	58.5*	2.21
CC1CCc2sc(C(=O)N/N=C/c3ccc([N+](=O)[O-])cc3)cc2C1 (stereo not drawn)	94.9	99.5	6.9	-5.4	0.6	1.03
Cc1cc(C)c(C(=O)CSc2nnc(N)s2)c(C)c1	93.0	97.5	10.9	-18.6	1.9	1.14
CC(/C=N/NC(=O)c1ccco1)=C\c1ccccc1	67.6	108.3	41.3	160.9*	-9.0	5.91*
COc1ccc(CN2CCCC(C(=O)c3cccc(OC(C)C)c3)C2)cc1Cn1cccn1 (stereo not drawn)	110.8	91.0	-7.8	3.6	8.1	0.9
CCN(CC)c1ccc(/C=N/NC(=O)c2ccc([N+](=O)[O-])cc2)cc1	95.7	102.9	7.2	1.3	-4.6	1.09
CC(C)CC(C(=O)NC(C)(C)C)N(Cc1cccs1)C(=O)c1snc(C(N)=O)c1N (stereo not drawn)	95.2	98.2	10.5	11.7	3.6	0.89
C=CCN1N=C(/C=C/c2ccc(C)cc2)CCC1=O	102.1	136.9*	3.5	44.0	-39.5	2.07
COc1ccc(/C=N/NC(=O)COc2ccccc2-c2ccccc2)cc1	108.9	94.3	-2.6	-96.5	6.3	5.31*
COCCn1c(C)cc(/C=C2/NC(=O)N(c3cccc(Cl)c3)C2=O)c1C	97.8	137.8*	10.2	56.6	-42.8	0.97
COc1ccc(-c2cc3ncc(C(C)=O)c(C)n3n2)cc1	87.3	135.0*	19.9	141.4*	-37.4	2.79
CC(=O)N1CCN(c2ncnc3sc(-c4ccccc4)cc23)CC1	117.2	95.3	-19.0	-6.0	3.9	1.05
CN(C)c1ncnc2c1ncn2C1OC(CO)C(O)C1O (stereo not drawn)	67.0	43.0	43.6*	-39.6	61.8*	0.36
CCOc1ccc(NC(=O)c2ccccn2)cc1	15.8	46.3	98.1*	116.1	59.2*	1.44
O=C(NC1CCCCCC1)C(=S)NCCc1ccccc1	109.3	104.7	-8.6	-21.8	-7.0	1.48
S=C(Nc1ccc(Nc2ccccc2)cc1)Nc1ccccn1	70.6	90.3	38.9	-3.1	8.6	1.2
Cc1ccc(NCc2ccc(O)c3ncccc23)cc1C	135.3*	103.4	-38.8	14.9	-5.3	0.99
O=C(NCCc1c[nH]c2ccccc12)c1cnccn1	113.3	106.8	-10.2	10.2	-7.3	1.52
COc1cc(/C=N/Nc2nn3cnnc3c3ccccc23)ccc1O	51.4	66.7	57.5*	2.9	36.2*	0.75
COc1cccc(-c2nc3ccc([N+](=O)[O-])cc3o2)c1	91.5	136.0*	13.7	143.9*	-41.5	3.36*
COc1ccc(N/C=C2\CCOC2=O)cc1	95.7	90.8	9.5	22.0	11.1	0.99
O=c1[nH]c(N/N=C\c2ccc(F)cc2)nc2ccccc12	82.9	150.5*	25.0	188.8*	-56.0	4.13*
SMILES	STAT3 act	STAT1 activator	STAT3 inh	APP 5'UTR act	STAT1 inh	NF-kB neuron act
Cc1ccc(-n2c(C)cc(C3=NNC(=NC4CC4)SC3)c2C)cc1C	104.2	121.6	-10.3	154.6*	-23.7	0.58
CCOc1ccc(-c2cc(C(=O)OC)[nH]n2)cc1	99.9	141.8*	0.7	58.5	-43.8	2.68
CCOc1cc(C(=O)Nc2cc(C)ccn2)cc(OCC)c1OCC	100.0	107.7	2.5	3.0	-8.4	1.09
Cc1ccc(SCC(=O)Nc2ccc(S(N)(=O)=O)cc2)cc1	103.1	101.4	-3.1	17.5	-0.9	1.59
Cc1cc(OC(=O)c2ccc(S(=O)(=O)N3CCOCC3)cc2)c([N+](=O)[O-])c(=O)[nH]1	102.9	99.2	-1.0	-11.0	1.4	1.78
CN(/N=C/c1ccncc1)C1=NS(=O)(=O)c2ccccc21	105.6	109.3	-2.0	-7.6	-10.4	1.21
COc1ccc2nc(Nc3ccccc3OC)sc2c1	82.2	107.8	25.7	202.5*	-8.4	7.9*
COc1ccc(NC(=O)C(CC(C)C)NC(=O)C2CCC(C)CC2)c(OC)c1 (stereo not drawn)	102.4	95.2	-2.3	-0.7	5.8	1.1
Cc1sc(NC(=S)NC(=O)C2CCCCC2)c(C(N)=O)c1C	106.3	116.3	-4.9	36.2	-18.2	0.97
COc1ccc(/C=C/C(=O)c2ccc(O)cc2)cc1CN1CCOCC1	90.9	97.9	10.3	17.9	2.3	3.7*
COc1ccc(-c2csc(Nc3cccnc3)n2)cc1	101.1	134.4*	-1.3	43.5	-46.9	2.39
CS(=O)(=O)Nc1ccc(C(=O)Nc2ccc3c(c2)OCCO3)cc1	111.7	117.5	-5.5	39.5	-19.1	1.84
Cc1ccc(NC(=O)C(=O)NCC2CCCO2)cc1 (stereo not drawn)	98.2	136.8*	6.9	41.7	-43.8	2.1
c1ccc(-n2ncc3c(NCC4CCCO4)ncnc32)cc1 (stereo not drawn)	104.8	129.2*	1.7	59.7	-31.9	2.22
Cc1ccc2[nH]c3c(c2c1)CCC3=O	86.7	102.2	17.8	7.3	-2.4	1.23
CN(C)/C=N/c1nc2ccc3c(c2s1)CCCC3	106.5	139.4*	0.0	102.4	-43.2	·
Cc1cccn2cc(-c3ccc(S(=O)(=O)N4CCCCC4)cc3)nc12	84.0	99.2	26.0	1.3	1.1	0.82
S=C(Nc1ccc(Br)cc1Cl)NN1CCOCC1	98.7	104.1	6.3	-0.7	-7.5	1.22
CC(C)Oc1ccc(NC(=O)Oc2ccccc2)cc1	111.1	130.0*	-8.1	0.8	-33.1	1.14
CC(C)=CCN1CCN(Cc2nc(-c3ccccc3)cs2)CC1CCO (stereo not drawn)	104.0	102.4	-0.2	0.0	-4.3	1.05
CCOC(=O)C(=Cc1ccc(OCc2ccc([N+](=O)[O-])cc2)c(OC)c1)C(=O)OCC	112.3	113.4	-3.5	10.4	-20.9	3.6*
O=C(O)CCn1nnc(-c2cccs2)n1	96.7	100.3	8.5	-4.2	-0.4	1.29
Cc1ccc(C(=O)NCCc2ccc(F)cc2)s1	93.2	129.1*	12.9	161.7*	-35.2	4.19*
CCc1cc(SC#N)ccc1N	101.8	97.9	0.3	-12.2	1.5	1.57
